target: T1, Muscarinic acetylcholine receptor M1 (Homo sapiens) (UniProt P11229); assay: Displacement of [3H]-NMS from human muscarinic M1 acetylcholine receptor expressed CHO cells after 4 hrs by scintillation counting; type: cell-based
T1 sequence (whole entry): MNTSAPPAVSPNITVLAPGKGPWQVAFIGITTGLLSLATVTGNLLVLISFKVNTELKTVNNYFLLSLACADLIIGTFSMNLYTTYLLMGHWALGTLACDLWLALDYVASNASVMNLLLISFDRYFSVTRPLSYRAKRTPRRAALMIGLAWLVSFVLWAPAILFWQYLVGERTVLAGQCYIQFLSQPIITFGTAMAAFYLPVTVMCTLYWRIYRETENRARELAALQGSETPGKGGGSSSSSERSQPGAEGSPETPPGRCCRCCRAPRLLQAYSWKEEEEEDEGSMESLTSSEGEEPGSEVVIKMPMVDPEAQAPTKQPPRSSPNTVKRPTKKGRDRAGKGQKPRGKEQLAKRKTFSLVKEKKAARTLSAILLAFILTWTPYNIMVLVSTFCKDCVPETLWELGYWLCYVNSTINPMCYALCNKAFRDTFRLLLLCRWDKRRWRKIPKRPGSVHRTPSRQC
In short: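 Whole FlpInCHO cells stably expressing human M1 mAChR, 20000/well, grown 8 h at 37 °C then serum-starved overnight. Binding buffer 10 mM HEPES, 100 mM NaCl, 10 mM MgCl2, pH 7.4. […] Ice-cold 0.9% NaCl washes, scintillation counting. Curves fitted to allosteric ternary complex model giving pKB and log α.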

**Q.** Which pKb does the source give for COc1ccc(Cn2cc(C#N)c(=O)c3c(F)ccc(F)c32)cc1 here?
**A.** Its pKb is 4.66.

**Q.** How did the pKb turn out when O=C(O)c1cn(CC2CCNCC2)c2ccccc2c1=O was run?
**A.** Its pKb is 4.82.

**Q.** Which pKb does the source give for COc1ccc(Cn2cc(C(=O)Nc3ccccc3)c(=O)c3c(F)ccc(F)c32)cc1 here?
**A.** Its pKb is 4.8.

**Q.** Which pKb does the source give for O=C(O)c1cn(Cc2ccc(-c3ccccc3)cc2)c2c(F)ccc(F)c2c1=O here?
**A.** Its pKb is 5.36.

**Q.** For COc1ccc(Cn2cc(C(N)=O)c(=O)c3c(F)ccc(F)c32)cc1, which pKb is on record?
**A.** Its pKb is 5.17.

**Q.** Which pKb does the source give for O=C(O)c1cn(CC2CCN(C(=O)Nc3ccccc3)CC2)c2ccccc2c1=O here?
**A.** Its pKb is 4.66.

**Q.** COc1ccc(Cn2cc(C(=O)O)c(=O)c3c(F)ccc(OC)c32)cc1 was tested. Which pKb did it give?
**A.** Its pKb is 4.86.

**Q.** CCOC(=O)c1cn(Cc2ccc(OC)cc2)c2cccc(OC)c2c1=O was tested. Which pKb did it give?
**A.** The pKb was 4.22.

**Q.** Which pKb does the source give for CCOC(=O)c1cn(Cc2ccc(OC)cc2)c2c(OC)ccc(F)c2c1=O here?
**A.** The pKb was 4.82.

**Q.** For COc1ccc(Cn2cc(C(=O)O)c(=O)c3cccc(OC)c32)cc1, which pKb is on record?
**A.** The pKb was 4.75.

**Q.** For CNC(=O)c1cn(Cc2ccc(OC)cc2)c2c(F)ccc(F)c2c1=O, which pKb is on record?
**A.** Its pKb is 4.92.

**Q.** How did the pKb turn out when COc1ccc(Cn2cc(C(=O)N(C)C)c(=O)c3c(F)ccc(F)c32)cc1 was run?
**A.** The pKb was 4.48.

**Q.** CCNC(=O)c1cn(Cc2ccc(OC)cc2)c2c(F)ccc(F)c2c1=O was tested. Which pKb did it give?
**A.** The pKb was 5.78.

**Q.** For CCOC(=O)c1cn(Cc2ccc(OC)cc2)c2c(OC)cccc2c1=O, which pKb is on record?
**A.** The pKb was 4.51.

**Q.** With CCOC(=O)c1cn(Cc2ccc(-c3ccccc3)cc2)c2c(F)ccc(F)c2c1=O as the compound, how does the pKb read?
**A.** Its pKb is 3.75.

**Q.** COc1cccc2c1c(=O)c(C(=O)O)cn2Cc1ccc(-c2ccccc2)cc1 was tested. Which pKb did it give?
**A.** The pKb was 5.67.

**Q.** Which pKb does the source give for CC(C)(C)OC(=O)N1CCC(Cn2cc(C(=O)O)c(=O)c3ccccc32)CC1 here?
**A.** Its pKb is 4.7.

**Q.** With O=C(O)c1cn(Cc2ccccc2-c2ccccc2)c2c(F)ccc(F)c2c1=O as the compound, how does the pKb read?
**A.** The pKb was 5.

**Q.** COc1cccc2c(=O)c(C(=O)O)cn(Cc3ccc(-c4ccccc4)cc3)c12 was tested. Which pKb did it give?
**A.** Its pKb is 5.71.

**Q.** COc1ccc(Cn2cc(C(=O)O)c(=O)c3c(F)ccc(F)c32)cc1 was tested. Which pKb did it give?
**A.** The pKb was 4.96.

**Q.** With COc1ccc(Cn2cc(C(=O)N3CCCCC3)c(=O)c3c(F)ccc(F)c32)cc1 as the compound, how does the pKb read?
**A.** Its pKb is 4.71.

**Q.** How did the pKb turn out when COc1ccc(F)c2c(=O)c(C(=O)O)cn(Cc3ccc(-c4ccccc4)cc3)c12 was run?
**A.** The pKb was 5.84.

**Q.** Which pKb does the source give for COc1ccc(Cn2cc(C(=O)NCCO)c(=O)c3c(F)ccc(F)c32)cc1 here?
**A.** Its pKb is 4.65.

**Q.** COc1ccc(Cn2cc(C(=O)NC(C)=O)c(=O)c3c(F)ccc(F)c32)cc1 was tested. Which pKb did it give?
**A.** The pKb was 4.35.

**Q.** With COc1ccc(Cn2cc(C(=O)NN3CCCCC3)c(=O)c3c(F)ccc(F)c32)cc1 as the compound, how does the pKb read?
**A.** The pKb was 5.07.

**Q.** Which pKb does the source give for CCOC(=O)c1cn(Cc2ccc(-c3ccccc3)cc2)c2cccc(OC)c2c1=O here?
**A.** Its pKb is 5.16.

**Q.** How did the pKb turn out when COc1ccc(Cn2cc(-c3nnn[nH]3)c(=O)c3c(F)ccc(F)c32)cc1 was run?
**A.** Its pKb is 4.97.

**Q.** Which pKb does the source give for O=C(O)c1cn(-c2ccc(-c3ccccc3)cc2)c2ccccc2c1=O here?
**A.** The pKb was 4.73.

**Q.** Which pKb does the source give for CCOC(=O)c1cn(Cc2ccc(OC)cc2)c2c(F)ccc(F)c2c1=O here?
**A.** The pKb was 5.12.

**Q.** COc1ccc(Cn2cc(C(=O)NO)c(=O)c3c(F)ccc(F)c32)cc1 was tested. Which pKb did it give?
**A.** The pKb was 4.8.

**Q.** How did the pKb turn out when CCOC(=O)c1cn(Cc2ccc(-c3ccccc3)cc2)c2c(OC)ccc(F)c2c1=O was run?
**A.** The pKb was 5.32.

**Q.** Which pKb does the source give for O=C(O)c1cn(Cc2ccc(-c3ccccc3)cc2)c2c(F)ccc(O)c2c1=O here?
**A.** The pKb was 5.55.

**Q.** COc1ccc(-n2cc(C(=O)O)c(=O)c3ccccc32)cc1 was tested. Which pKb did it give?
**A.** Its pKb is 4.65.

**Q.** COc1ccc(Cn2cc(C(=O)N3CCOCC3)c(=O)c3c(F)ccc(F)c32)cc1 was tested. Which pKb did it give?
**A.** Its pKb is 4.97.

**Q.** With COc1ccc(Cn2cc(C(=O)NS(C)(=O)=O)c(=O)c3c(F)ccc(F)c32)cc1 as the compound, how does the pKb read?
**A.** The pKb was 4.63.

**Q.** With COc1ccc(Cn2cc(C(=O)NCc3ccccc3)c(=O)c3c(F)ccc(F)c32)cc1 as the compound, how does the pKb read?
**A.** The pKb was 4.63.

**Q.** How did the pKb turn out when COc1ccc(Cn2cc(C(=O)N[C@H]3CCCC[C@@H]3O)c(=O)c3c(F)ccc(F)c32)cc1 was run?
**A.** Its pKb is 4.99.

**Q.** For O=C(O)c1cn(Cc2cccc(-c3ccccc3)c2)c2c(F)ccc(F)c2c1=O, which pKb is on record?
**A.** Its pKb is 5.55.

**Q.** Which pKb does the source give for CCOC(=O)c1cn(Cc2ccc(-c3ccccc3)cc2)c2c(OC)cccc2c1=O here?
**A.** Its pKb is 4.08.

**Q.** How did the pKb turn out when NCC#Cc1ccc(Cn2cc(C(=O)O)c(=O)c3c(F)ccc(F)c32)cc1 was run?
**A.** The pKb was 4.96.

**Q.** COc1ccc(Cn2cc(C(=O)O)c(=O)c3ccccc32)cc1 was tested. Which pKb did it give?
**A.** Its pKb is 4.72.

**Q.** With COc1ccc(Cn2cc(C(=O)O)c(=O)c3c(OC)cccc32)cc1 as the compound, how does the pKb read?
**A.** The pKb was 4.62.

**Q.** For O=C(O)c1cn(CC2CCN(Cc3ccccc3)CC2)c2ccccc2c1=O, which pKb is on record?
**A.** Its pKb is 5.13.

target: T2, Muscarinic acetylcholine receptor M1 (Homo sapiens, UniProt P11229); assay: Agonist activity at human muscarinic M1 acetylcholine receptor expressed CHO cells assessed as intracellular calcium mobilization after 1 hr by Fluo-4-AM based fluorescence assay; type: functional, cell-based
T2 sequence (P11229 whole entry): T1 sequence (whole entry)
In short: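 FlpInCHO cells stably expressing human M1 were seeded at 20000/well, grown 8 h at 37 °C in DMEM with 5% FBS, and serum-starved overnight. They were loaded 1 h at 37 °C with 1 μM Fluo-4-AM in HEPES Ca2+ buffer (0.5% BSA, 4 mM probenecid, pH 7.4). Modulator alone was added at 20 s and fluorescence was read at 485/520 nm over 100 s. Peak minus baseline was normalized to 100 μM ATP. Efficacy came from an operational model of allosteric agonism.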

**Q.** COc1ccc(Cn2cc(C(=O)O)c(=O)c3c(F)ccc(F)c32)cc1 was tested. Which EC50 did it give?
**A.** The EC50 was 31.6 nM.

target: T2, Muscarinic acetylcholine receptor M1; assay: Allosteric modulation of human muscarinic M1 acetylcholine receptor expressed CHO cells assessed as intracellular calcium mobilization after 1 hr by Fluo-4-AM based fluorescence assay; type: functional, cell-based
In short: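 Cells were FlpInCHO-hM1, serum-starved overnight, then loaded 1 h at 37 °C with 1 μM Fluo-4-AM in Ca2+ buffer (pH 7.4, 4 mM probenecid). ACh titrations with or without increasing modulator concentrations were co-added at 20 s. Curves were fitted to an operational model of allosterism (αβ, τB). Experiments were done three to four times in duplicate.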

**Q.** Which EC50 does the source give for COc1ccc(Cn2cc(C(=O)O)c(=O)c3c(F)ccc(F)c32)cc1 here?
**A.** Its EC50 is 31.6 nM.
